# Screening data as filed in PubChem BioAssay.
# LMPTP block = blocks human LMPTP phosphatase. P24666. recombinant LMPTP-A, OMFP fluorogenic substrate, fluorescence intensity. inhibition, % at 20 µM. 360,000 compounds, 0.22% hits;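 active = compounds that cut the enzyme signal by at least half of the control window in the single-dose screen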;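 also: plate controls were DMSO wells with enzyme plus substrate for no effect and substrate without enzyme for full effect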
#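 Assay system: LMPTP-A enzyme. Input: 0.625 nM LMPTP-A final. Probe or stimulus: 400 µM OMFP. Compound dosing: single 20 µM dose. Schedule: 50 min dark incubation at room temperature. Detection: fluorescence intensity of OMFP turnover product. Read-out: percent inhibition versus substrate-only and uninhibited controls. Benchmarks: no-enzyme low control, uninhibited high control.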
# CSN deneddyl inh = CSN deneddylation inhibition | Q92905 | Purified CSN, SCF-Nedd8-OG deneddylation, fluorescence polarization | inhibition, % at 12.5 µM | 360,000 compounds, 0.38% hits;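 active = pattern-corrected inhibition above about 35%, with an unprinted fluorescence ratio check between 0.5 and 1.5, limit read from the data, passing the limit was not always enough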;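 also: 0% = enzyme with substrate and 100% = substrate without enzyme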
# Target sequence (Q92905 whole entry, looked up, one chain of several): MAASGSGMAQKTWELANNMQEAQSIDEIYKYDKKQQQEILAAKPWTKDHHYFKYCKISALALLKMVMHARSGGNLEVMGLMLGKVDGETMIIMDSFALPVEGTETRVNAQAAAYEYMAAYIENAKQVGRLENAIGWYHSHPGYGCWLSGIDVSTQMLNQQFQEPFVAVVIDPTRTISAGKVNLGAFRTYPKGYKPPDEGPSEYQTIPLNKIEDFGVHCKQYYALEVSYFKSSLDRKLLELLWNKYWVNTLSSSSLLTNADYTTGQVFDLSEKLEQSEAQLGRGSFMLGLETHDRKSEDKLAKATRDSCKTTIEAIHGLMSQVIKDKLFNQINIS
#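 Assay system: HEK293T-derived human Csn5 enzyme; quantity: 0.24 nM enzyme; medium: Tris/NaCl/DTT buffer, pH 7.5; also added: substrate SCFSkp2-Nedd8OG, 10 nM; doses: 12.5 µM compound; schedule: 90 min reaction at room temperature; signal: FP; read-out: % inhibition of substrate cleavage by Csn5; benchmarks: substrate-only high control, full reaction low control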
# Scp1 inh = blocks human Scp-1 phosphatase activity; Recombinant Scp1, phosphopeptide, malachite green phosphate absorbance; 340,000 compounds, 0.88% hits; AID 493091; Q9GZU7; inhibition, % at 20 µM;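 active = inhibition above about 50% at 20 µM, limit read from the data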;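 also: plate controls were DMSO wells with enzyme for no effect and wells lacking enzyme for full effect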
# Target sequence (Q9GZU7 76-261 limits assumed): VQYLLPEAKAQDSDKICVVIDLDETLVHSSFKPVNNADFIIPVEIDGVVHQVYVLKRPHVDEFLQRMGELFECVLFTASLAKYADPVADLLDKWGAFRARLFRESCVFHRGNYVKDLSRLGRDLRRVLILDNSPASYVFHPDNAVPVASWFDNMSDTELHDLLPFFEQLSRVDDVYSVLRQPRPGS
#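 Material – SCP-1 phosphatase catalytic domain, residues 76-261 · Buffer or medium – Acidic Tris acetate buffer with magnesium and detergent · Also added – Phospho 17-mer peptide substrate · Compound – single 20 µM dose, 1% DMSO · Times – 45 min room-temperature reaction, 5 min colour, 30 min stabiliser · Technique – Phosphate-binding colour reagent, absorbance read at 630 nm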
# DNMT1 inh = inhibitors of human DNMT1. P26358. DNMT1 molecular beacon, Hinp1I cleavage, fluorescence. inhibition (reported as % activation of signal), % at 10 µM. 360,000 compounds, 0.83% hits; in the data active = inhibition above about 50%
# STEP block = STEP (human) phosphatase inhibition. inhibition, % at 20 µM. 360,000 compounds, 0.25% hits. AID 588621. recombinant STEP, OMFP fluorogenic substrate, fluorescence. P54829;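 active = inhibition at 20 µM, scaled per plate between control wells, above about 37%, limit read from the data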;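 also: 0% = DMSO with enzyme and substrate and 100% = substrate only without enzyme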
#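 System: isolated STEP enzyme; schedule: 20 min enzyme reaction at room temperature, protected from light; medium: Bis-Tris buffer pH 6.0, 2.5 mM DTT, 0.005% Tween 20; signal: fluorescence, 480/540 nm; dosing: single compound dose of 20 µM, 1% DMSO final; also added: OMFP substrate, 25 µM final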
# SUMO1 PPI mod = modulators of human SUMO1-mediated protein-protein interactions. P63165. SUMO1 binding to a labelled peptide, TR-FRET, 1 h. inhibition, % at 20 µM. 360,000 compounds, 0.33% hits. AID 602429; in the data active = inhibition above about 37%
# Target sequence (P63165 whole entry, looked up): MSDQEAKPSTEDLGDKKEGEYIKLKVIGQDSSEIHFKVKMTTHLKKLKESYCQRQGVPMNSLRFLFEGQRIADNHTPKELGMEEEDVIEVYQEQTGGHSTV
# * hit, by the source's call; . = not tested or not shown; + = active, no number. An excerpt weighted towards active compounds, which were near 2% of everything screened.
SMILES,LMPTP block,CSN deneddyl inh,Scp1 inh,DNMT1 inh,STEP block,SUMO1 PPI mod
O=C(N/N=C/C=C/c1ccc2c(c1)OCO2)c1ccc([N+](=O)[O-])cc1,3.0,-2.9,-0.4,11.5,5.8,-13.7
CCOC(=O)C1CCN(c2nc(N)c3c(N)nc(SCC(=O)O)cc3c2C#N)CC1,23.4,22.6,101.5*,74.8*,22.1,60.2*
O=C(CN1CCN(c2ccccc2F)CC1)c1ccc2cc[nH]c2c1,67.3*,-1.4,2.4,-18.7,1.8,-0.5
O=C(O)c1cc(N/N=C/c2cccc3ccccc23)ccc1Cl,-1.3,-3.0,-3.1,2.1,-0.4,7.4
Cc1sc2ncn(CC(=O)NCc3ccco3)c(=O)c2c1-c1ccc(F)cc1,-0.7,15.1,-0.8,19.5,3.8,2.5
O=c1c2ccccc2sn1-c1ccccc1,0.2,-1.1,65.4*,1.2,0.7,-0.7
COc1cc(/C=C2\C(=O)N(CCC#N)N=C2C)ccc1OCC(=O)Nc1ccccc1,-1.6,-5.4,-11.1,-8.9,4.5,11.7
CN(C)S(=O)(=O)c1cccc(NC(=S)N/N=C/c2ccc(O)c(O)c2O)c1,60.7*,-0.8,-13.7,-5.5,10.9,26.7
N#CCC(=O)N/N=C/c1ccc(N2N=C(c3ccccc3)CC2c2ccccc2)cc1 (stereo not drawn),6.6,39.5*,-6.4,-13.2,5.4,0.6
CCOC(=O)c1c2c(n(-c3ccc(OC)cc3)c1C)C(=O)C(=O)c1ccccc1-2,21.5,28.3,-13.3,85.7*,8.2,13.1
C=C(CC[C@@H](O)C(C)(C)O)[C@H]1CC[C@]2(C)[C@@H]1CCC1[C@@]3(C)CCC(=O)C(C)(C)C3CC[C@]12C (stereo partly drawn),-0.1,-6.8,4.0,-4.1,3.3,2.0
Cc1ccc(NC(=O)CSc2nc(N)cc(=O)[nH]2)cc1S(=O)(=O)N1CCCCC1,-1.1,3.7,-3.9,-5.9,-1.6,38.9*
CC(NCC(O)COCc1ccc(Cl)cc1)c1ccccc1 (stereo not drawn),-2.3,6.9,-12.8,3.0,-3.2,64.7*
CCOC(=O)c1ccc(N2C(=O)c3n[nH]c(C)c3C2c2ccccn2)cc1 (stereo not drawn),-2.8,-1.8,-3.4,1.5,0.8,41.3*
O=C(CSc1nnc(SCc2cccc3ccccc23)s1)N/N=C/c1c[nH]c2ccccc12,3.8,-5.2,-5.2,-21.4,-2.5,2.1
COc1cc(/C=C2\C(C)=C(C#N)c3nc(N)c(C#N)c(C)c32)ccc1OCC(=O)O,10.4,5.4,0.2,-3.0,0.5,45.5*
CCN(CC)c1ccc(S(=O)(=O)N2CCCCC2)cc1NC(=O)CN1C(=O)NC2(CCCC2)C1=O,-0.5,2.5,1.0,1.2,-0.8,5.0
O=C(NCCOc1ccc(Cl)cc1)C1CC(=O)N(c2ccc3c(c2)OCCO3)C1 (stereo not drawn),2.4,-4.1,-4.9,-5.4,-0.5,6.7
COc1ccc(/C=C2\SC(c3ccc(C)cc3)=NC2=O)cc1OC,1.5,101.7,-3.0,-7.7,-19.6,-25.3
Nc1nc(N2CCN(C(=O)c3ccco3)CC2)nc2ccccc12,3.8,-3.2,-8.1,1.4,-3.1,2.2
CCOC(=O)c1c(NC(=O)COC(=O)c2ccc(O)cc2)sc(C(=O)N(C)C)c1C,0.2,-3.8,-3.4,-5.3,0.9,11.6
CCN(CC)C(=O)C1=C(C)N(Cc2ccc(C(C)(C)C)cc2)C(=O)C(CC(=O)NC(c2ccccc2)c2ccccc2)C1 (stereo not drawn),4.6,+,.,-22.8,0.8,-3.3
CN(Cc1nc2ccc(F)cc2[nH]1)C(=O)C1CCC(=O)N(C2CC2)C1 (stereo not drawn),0.6,0.3,-4.5,-1.1,-1.6,0.7
CC(OC(=O)c1ccc([N+](=O)[O-])s1)C(=O)NC1CCCCC1C (stereo not drawn),-1.3,2.1,-2.2,70.6*,2.3,12.7
Cc1ccc2nc(-c3ccc(NC(=O)c4ccco4)cc3)[nH]c2c1,6.1,43.5*,-0.3,-6.0,4.6,6.9
SMILES,LMPTP block,CSN deneddyl inh,Scp1 inh,DNMT1 inh,STEP block,SUMO1 PPI mod
Cc1ccc(NC2CCCN(C(=O)CCN3CCOCC3)C2)cc1C (stereo not drawn),-0.1,-2.2,5.8,0.5,-1.7,2.8
O=C(O)c1ccc(COc2ccccc2/C=C2\NC(=O)N(Cc3ccccc3F)C2=O)cc1,2.6,-4.0,30.4,-0.7,1.6,-11.6
CC1CCN(c2ccc(NC(=O)c3ccc(Br)o3)cc2)CC1,1.3,2.7,-9.6,1.2,2.7,6.7
CCc1nc(N)nc(N)c1-c1ccc(Cl)c(N=[N+]=[N-])c1,57.9*,0.1,4.7,-8.1,-1.2,8.6
COC(=O)c1sccc1NC(=O)c1cc(-c2ccc(C)cc2)nc2ccccc12,0.9,5.9,0.0,8.4,-0.7,0.2
COc1ccc(-c2c(C(C)=O)c(C)nc3sc4c(c23)NC(c2ccccc2)NC4=O)cc1 (stereo not drawn),-1.9,-1.5,-7.4,5.8,1.5,39.9*
COc1ccc(/C=N/Nc2cc(C)nc3ccccc23)cc1,61.7*,3.6,3.0,26.5,4.1,-53.9
CCOC(=O)c1ccc(N/C=C/C(=O)c2ccc(OC)c(OC)c2)cc1,0.8,100.8*,0.2,-10.1,19.9,-10.4
COC(=O)c1cc(S(=O)(=O)N2CCCCCC2)cn1C,-1.2,1.9,-2.4,0.4,0.3,-1.9
O=C(O)c1ccc(N=Nc2c(O)[nH]c3ccc(Br)cc23)cc1,9.5,7.9,44.0,-0.5,-1.2,-5.3
Fc1ccc(-[n+]2nc(Nc3ccccc3)sc2-c2c3ccccc3cc3ccccc23)cc1,67.2*,-2.4,14.4,-1.5,6.5,-8.6
CCN(c1ccccc1)S(=O)(=O)c1cc(NC(=O)C2CC2)ccc1Cl,2.2,-0.9,-11.5,-2.3,-0.3,1.1
COc1ccccc1N1CCN(S(=O)(=O)c2ccc3c(c2)NC(=O)C(C)S3)CC1 (stereo not drawn),1.9,6.6,-6.2,-1.8,1.5,0.3
COc1cc(Br)c(C(=O)c2nccc3cc(OC)c(OC)cc23)cc1OC,4.8,21.9,-7.0,92.1*,3.2,18.8
COc1cc(/C=C2\SC(c3ccc(C)cc3)=NC2=O)cc(OC)c1OC,1.9,49.2*,-7.7,10.7,-3.9,-9.7
